In ChEMBL document CHEMBL1123006, “Synthesis and cytotoxic activity of hydroxylated derivatives of olivacine in relation with their biotransformation” (1985):

Assays:
L1210 [1] = assay: Antitumor activity against L1210 leukemia cells expressed as dose concentration that reduces number of cells by 50% after 48 hrs exposure to drug.; type: functional; settings: Mus musculus, L1210, 48 h; read-out: ID50 (the source's name)
In short: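 L1210 leukemia cells grown in vitro with drug for 48 h; cell number counted against untreated control; ID50 taken as the concentration cutting cell number by 50%.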

Rattus norvegicus [2] = species on record: Rattus norvegicus; assay: Benzo[a]pyrene induced rat hepatic microsomal hydroxylation in vitro; type: functional; settings: Liver
In short: (§1)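 Liver microsomes from male Sprague–Dawley rats given benzo[a]pyrene 20 mg/kg/day ip in sunflower oil for 2 days, killed 2 days after last dose. Microsomes 0.5 mg protein/mL in Tris-HCl 0.02 M pH 7.4 with 1.15% KCl; olivacine acetate at five levels, 5–50 µM; NADPH 1 mg/mL; 37 °C, 5 min. Butanol extract, HPLC; Km/Vmax by Lineweaver-Burk; two rats.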

Rattus norvegicus [3] = species on record: Rattus norvegicus; assay: Non induced rat hepatic microsomal hydroxylation in vitro; type: functional; settings: Liver
In short: as §1, with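 “only vehicle” for “benzo[a]pyrene 20 mg/kg/day”, “(sunflower” for “in sunflower”, “or 0.9% NaCl).” for “for 2 days, killed 2 days after last dose.”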

Rattus norvegicus [4] = species on record: Rattus norvegicus; assay: Phenobarbital induced rat hepatic microsomal hydroxylation in vitro; type: functional; settings: Liver
In short: as §1, with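 “given phenobarbital 80” for “given benzo[a]pyrene 20”, “in 0.9% NaCl” for “in sunflower oil”, “for 3” for “for 2”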

L1210 [5] = assay: Antitumor efficiency against L1210 leukemia cells expressed as % increase in life span (ILS) 24 hrs after ip grafting (10e5 cells); type: functional, Mus musculus
In short: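 DBA/2 mice given 10^5 L1210 cells intraperitoneally, then a single ip drug dose 24 h later. ILS = (median survival of treated − median survival of controls) / median survival of controls × 100.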

Mus musculus [6] = assay: Cytotoxicity against L1210 leukemia cells administered through intraperitoneal route in mice; type: functional
Mus musculus [7] = assay: Highest nonlethal dose against mice administered through intraperitoneal route; type: functional

Structure (SMILES)	IC50 (L1210 [1]) [µM]	Km (Rattus norvegicus [2]) [µM]	Km (Rattus norvegicus [3]) [µM]	Km (Rattus norvegicus [4]) [µM]	ILS (L1210 [5]) [%]	LD0 (Mus musculus [6]) [mg/kg]	LD0 (Mus musculus [7]) [mg/kg]	Vmax (Rattus norvegicus [2]) [nM/min]	Vmax (Rattus norvegicus [3]) [nM/min]	Vmax (Rattus norvegicus [4]) [nM/min]
Cc1nccc2c(C)c3[nH]c4c(O)cccc4c3cc12	12.8	29	29.4	41.4						
Cc1nccc2c(C)c3[nH]c4ccccc4c3cc12	2.03				35	250				
Cc1nccc2c(C)c3[nH]c4ccc(O)cc4c3cc12	0.06	22.2	25	40	39		50	7.14	0.58	1.28
Cc1c2ccncc2c(C)c2c1[nH]c1ccccc12 [ELLIPTECINE]	0.99					50				
